Data set [1] relates to P. falciparum (CQ^R) Dd2 strain. The experiment in a line: In vitro antimalarial activity, Dd2 strain. It counts as cell-based, Plasmodium falciparum.
Data set [2] in a line: Monomeric heme binding, UV-visible titration and Job's plot. The note with it: association constant, HypSpec. In a few lines:
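UV–visible titration of test compound with monomeric heme at pH 7.4 (HEPES) and at food-vacuole pH 5.6 (MES), 1 cm cuvette at 25 °C. Association constants (log K) derived from the titration curves by non-linear least-squares fitting in HypSpec.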

Data set [3] relates to P. falciparum (CQ^S) D10 strain. Kind of data set: In vitro antimalarial activity, parasite lactate dehydrogenase assay, D10 strain. The class given is cell-based. The note with it: Plasmodium falciparum, D10, read-out: D10 IC50.
Data set [4] can be described thus: μ-oxo heme binding, UV-visible titration and Job's plot. The note with it: pH 5.8; association constant, HypSpec. In a few lines:
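UV–visible titration of test compound with μ-oxo heme at pH 5.8, plus Job plot (absorbance ratio A/A0 against mole fraction of test compound). Binding constant (log K) computed with HypSpec.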

The subject of another data set is Feline herpes virus. The experiment in a line: Anti-Feline Herpes Virus activity in CRFK cell cultures. It counts as cell-based. The note with it: for EC50: CRFK, read-out: EC50 Feline herpes virus.
Data set [5] relates to CT DNA. The experiment in a line: CT DNA binding, UV spectrophotometry titration. The note with it: both absorptions (255 and 330 nm), CT-DNA addition. The procedure, abridged: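 Test compound (30 μM) in buffered methanol titrated with CT-DNA (4–200 μM). UV–visible spectra recorded 200–1100 nm in a 1 cm quartz cuvette, cell holder at 25 °C. Changes followed at the 255 nm and 330 nm absorption bands.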

Data set [6] has as its system CT DNA. The experiment in a line: CT DNA binding, fluorescence titration. The note with it: emission band at 380 nm upon addition of CT DNA. In a few lines:
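Steady-state fluorescence at ambient temperature. Test compound (17.1 μM) in buffered methanol titrated with CT DNA (0.5–150 μM). Excitation 330 nm, emission monitored at 376 nm.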

For data set [7], the system named is Madin Darby canine kidney (MDCK) cells. The note with it: 50% cytotoxic concentration, MTS assay. For orientation: Formazan colour is commonly taken as a measure of viable cells.
For data set [8], the system named is Feline corona virus (FIPV). Kind of data set: Anti-Feline Corona Virus activity in CRFK cell cultures. The class given is cell-based. The following applies: HHA, UDA.
In data set [9] the test system is Crandell-Rees Feline Kidney (CRFK) cell cultures. The following applies: MTS assay, HHA, UDA.

Consider `CCN(CC)CCCC(C)Nc1ccnc2cc(Cl)ccc12` (stereo not drawn) [CQ, Chloroquine], for which the IC50 – broadly, the concentration that inhibits the measured activity by half – came out at 0.222 µM in data set [1] (Plasmodium falciparum, DD2, read-out: Dd2 IC50) and 0.035 µM in [3]. The figures for the “Monomeric heme, log K ± σ” value in data set [2] (pH 5.6 (MES buffer)) and in data set [2] (pH 7.4 (HEPES buffer)) were 4.65 ± 0.052 and 5.15 ± 0.176, respectively. Also, in data set [4], the “μ-oxoheme, log K ± σ” value is 5.58 ± 0.006.

Take `COC(=O)c1c(C)nc(NCCCNc2ccnc3cc(Cl)ccc23)nc1-c1ccccc1` [Compound 5a, Methyl 2-(3-((7-chloroquinolin-4-yl)amino)propylamino)-4-methyl-6-phenylpyrimidine-5-carboxylate]: the EC50 (in general, the concentration at which the effect is half-maximal) in the data set with Feline herpes virus is greater than 20 µM.

`Cc1nc(NCCCCNc2ccnc3cc(Cl)ccc23)nc(-c2ccccc2)c1C(=O)OC(C)C` [Compound 5b, i-Propyl 2-(4-((7-chloroquinolin-4-yl)amino)butylamino)-4-methyl-6-phenylpyrimidine-5-carboxylate]: the “fold increase in antimalarial activity than the standard CQ” value in data set [1] (CQ^R strain of P. falciparum) worked out at 2 fold. Moreover, in the data set with CT DNA [5], the bathochromic shift is roughly 3 nm. Moreover, in the data set on Feline herpes virus, the EC50 is greater than 20 µM. The “shift in emission band” value in the data set on CT DNA [6] is 80 nm.

With `CCOC(=O)c1c(C)nc(NCCCCNc2ccnc3cc(Cl)ccc23)nc1-c1ccccc1[N+](=O)[O-]` [Compound 5c, Ethyl 2-(4-((7-chloroquinolin-4-yl)amino)butylamino)-4-methyl-6-(2-nitrophenyl)pyrimidine-5-carboxylate], in the data set on Feline herpes virus, the EC50 is greater than 100 µM.

As for `CCOC(=O)c1c(C)nc(OCCCNc2ccnc3cc(Cl)ccc23)nc1-c1ccccc1` [Compound 5d, Ethyl 2-(3-((7-chloroquinolin-4-yl)amino)propoxy)-4-methyl-6-phenylpyrimidine-5-carboxylate], in the data set on Feline herpes virus, the EC50 was greater than 100 µM.

Turning to `CCOC(=O)c1c(C)nc(NCCCCNc2ccnc3cc(Cl)ccc23)nc1-c1ccc(Cl)cc1` [Compound 5e, Ethyl 4-(4-chlorophenyl)-2-(4-((7-chloroquinolin-4-yl)amino)butylamino)-6-methylpyrimidine-5-carboxylate], in the data set with Feline herpes virus, the EC50 is greater than 100 µM.

With `CCOC(=O)c1c(C)nc(NCCCCNc2ccnc3cc(Cl)ccc23)nc1-c1ccc(F)cc1` [Compound 5f, Ethyl 4-(4-fluorophenyl)-2-(4-((7-chloroquinolin-4-yl)amino)butylamino)-6-methylpyrimidine-5-carboxylate], the concentration giving a half-maximal response (EC50) in the data set with Feline herpes virus is greater than 100 µM.

Regarding “Ethyl 2-(3-((7-chloroquinolin-4-yl)amino)propylamino)-4-methylpyrimidine-5-carboxylate [Compound 5g]”, in data set [7], the midpoint of cytotoxicity, the CC50, lay at 10.3 µM.

B1: UDA: reference agent in the CRFK antiviral assay, values in μg/ml; not explained in the paper (protein, UniProt P11218 24-372, looked up)
Lectin/endochitinase 1: QRCGSQGGGGTCPALWCCSIWGWCGDSEPYCGRTCENKCWSGERSDHRCGAAVGNPPCGQDRCCSVHGWCGGGNDYCSGSKCQYRCSSSVRGPRVALSGNSTANSIGNVVVTEPLFDQMFSHRKDCPSQGFYSYHSFLVAAESFPAFGTIGDVATRKREVAAFLAHISQATSGERSDVENPHAWGLCHINTTTVTENDFCTSSDWPCAAGKKYSPRGPIQLTHNFNYGLAGQAIGEDLIQNPDLVEKDPIISFKTALWFWMSQHDNKPSCHDIVLNANSAANRIPNKGVIGNIISRAFGHDDFAVRSSSIGFYKRYCDMLGVSYGHDLKYWFDNTPSSEFQRIQMRVAA
With B1, the “EC50 Feline herpes virus” value in the data set on Feline herpes virus (CRFK cell cultures, HHA, UDA) amounted to 1.0 µg/mL. The “EC50 Feline corona virus (FIPV)” value in data set [8] worked out at 1.6 µg/mL. The CC50 – broadly, the concentration that lowers cell viability or growth by half – in data set [9] came to 63.2 µg/mL.

Source of the values: article PMC7115683 (European Journal of Medicinal Chemistry, 2013).
